# According to ChEMBL document CHEMBL1153772 (J Nat Prod, 2009):
# Experiments:
# [1] = Stability in PBS and inorganic phosphate at 40 uM after 3 hrs; type: physicochemical; conditions: read-out: Stability
# [2] = organism: Homo sapiens; test: Protein binding in human plasma at 10 uM; conditions: read-out: PPB (converted)
# [3] = tested on: OVCAR-4; test: Cytotoxicity against human OVCAR4 cells assessed cell growth; type: functional
# [4] = organism: Homo sapiens; test: Protein binding in human plasma at 1 uM; conditions: read-out: PPB (converted)
# [5] = tested on: SK-MEL-2; test: Cytotoxicity against human SK-MEL-2 cells assessed cell growth; type: functional
# [6] = tested on: U-251; test: Cytotoxicity against human U251 cells assessed cell growth; type: functional
# [7] = Unbound fraction in mouse plasma at 10 uM; type: ADME, cell-free
# [8] = tested on: HCC 2998; test: Cytotoxicity against human HCC2998 cells assessed cell growth; type: functional
# [9] = Metabolic stability in human liver microsomes assessed as compound metabolized at 1 uM in the presence of NADPH; type: ADME, Microsome; conditions: read-out: Activity
# [10] = tested on: A549; test: Cytotoxicity against human A549 cells; type: functional, cell-based
# Outline: (§1)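 IC50 value derived from at least three separate assay runs per sample.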
# [11] = Cytotoxicity against human Hs 578T cells assessed cell growth; type: functional
# [12] = tested on: NCI-H23; test: Cytotoxicity against human NCI-H23 cells assessed cell growth; type: functional
# [13] = tested on: DLD-1; test: Cytotoxicity against human DLD1 cells; type: functional, cell-based; outline: as §1
# [14] = Metabolic satbility in human liver microsomes assessed as compound remaining at 1 uM after 60 min in the presence of NADPH; type: ADME, Microsome; conditions: read-out: Stability
# [15] = Solubility at pH 7.4; type: physicochemical; conditions: buffer
# [16] = Permeability at 50 uM at pH 7.4 by PAMPA; type: ADME; conditions: read-out: permeability
# [17] = organism: Homo sapiens; test: Unbound fraction in human plasma at 1 uM
# [18] = organism: Homo sapiens; test: Unbound fraction in human plasma at 10 uM
# [19] = tested on: Malme-3M; test: Cytotoxicity against human MALME-3M cells assessed cell growth; type: functional
# [20] = Metabolic satbility in human liver microsomes assessed as compound remaining at 1 uM after 60 min in the absence of NADPH; type: ADME, Microsome; conditions: read-out: Stability
# [21] = tested on: M14; test: Cytotoxicity against human M14 cells assessed cell growth; type: functional
# [22] = tested on: SF-268; test: Cytotoxicity against human SF268 cells assessed cell growth; type: functional
# [23] = tested on: SNB-75; test: Cytotoxicity against human SNB75 cells assessed cell growth; type: functional
# [24] = tested on: BT-549; test: Cytotoxicity against human BT549 cells assessed cell growth; type: functional
# [25] = tested on: EKVX; test: Cytotoxicity against human EKVX cells assessed cell growth; type: functional
# [26] = organism: Homo sapiens; test: Stability in human plasma assessed as compound remaining at 40 uM after 3 hrs in presence of PBS and inorganic phosphate buffer
# [27] = tested on: SR; test: Cytotoxicity against human SR cells assessed cell growth; type: functional
# [28] = tested on: HOP-92; test: Cytotoxicity against human HOP92 cells assessed cell growth; type: functional
# [29] = Metabolic satbility in mouse liver microsomes assessed as compound remaining at 1 uM after 60 min in the absence of NADPH; type: ADME, Microsome; conditions: read-out: Stability
# [30] = Protein binding in mouse plasma at 1 uM; type: ADME, cell-free; conditions: read-out: PPB (converted)
# [31] = Permeability at 50 uM at pH 6.2 by PAMPA
# [32] = tested on: MDA-MB-231; test: Cytotoxicity against human MDA-MB-231 cells assessed cell growth; type: functional
# [33] = tested on: MOLT-4; test: Cytotoxicity against human MOLT4 cells assessed cell growth; type: functional
# [34] = Unbound fraction in mouse plasma at 1 uM; type: ADME, cell-free
# [35] = tested on: SK-MEL-28; test: Cytotoxicity against human SK-MEL-28 cells assessed cell growth; type: functional
# [36] = tested on: TK-10; test: Cytotoxicity against human TK10 cells assessed cell growth; type: functional
# [37] = tested on: HCT-116; test: Cytotoxicity against human HCT116 cells assessed cell growth; type: functional
# [38] = tested on: NCI-H322M; test: Cytotoxicity against human NCI-H322M cells assessed cell growth; type: functional
# [39] = Permeability at 50 uM at pH 5 by PAMPA; type: ADME; conditions: read-out: permeability
# [40] = Stability in mouse plasma assessed as compound remaining at 40 uM after 3 hrs in presence of PBS and inorganic phosphate buffer; type: ADME, cell-free; conditions: read-out: Activity
# [41] = Metabolic satbility in mouse liver microsomes assessed as compound remaining at 1 uM after 60 min in the presence of NADPH; type: ADME, Microsome; conditions: read-out: Stability
# [42] = tested on: Vero; test: Cytotoxicity against african green monkey Vero cells; type: cell-based; conditions: Chlorocebus sabaeus; outline: as §1
# [43] = tested on: Candida albicans; test: Antifungal activity against Candida albicans 44506 after 24 hrs by broth dilution assay; type: functional; conditions: Candida albicans, 44506, 24 h
# Outline: (§2)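 Broth microdilution in microtiter format at a seeding density of 10^3/mL. C. albicans was grown in Sabouraud dextrose broth; S. aureus and P. aeruginosa in cation-supplemented Mueller-Hinton broth. Incubated at 37°C, with growth scored after 24 h. MIC taken as the lowest concentration giving complete growth inhibition.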
# [44] = tested on: SN12C; test: Cytotoxicity against human SN12C cells assessed cell growth; type: functional
# [45] = tested on: Staphylococcus aureus; test: […] activity against methicillin resistant Staphylococcus aureus 700787 after 24 hrs by broth dilution assay; type: functional; conditions: Staphylococcus aureus, 700787, 24 h; outline: as §2
smiles,measurement,setting,value
CC(=O)N(C)CCc1cc(Br)c(OCCCNc2ncn(C)c3ncnc2-3)c(Br)c1 [APHROCALLISTIN],"remaining at 3 h, 40 µM",[1],76.5%
same,fraction unbound at 10 µM,[2],0.103
same,Activity,[3],33.32%
same,fraction unbound at 1 µM,[4],0.044
same,Activity,[5],71.47%
same,Activity,[6],79.39%
same,fraction unbound at 10 µM,[7],0.309
same,Activity,[8],65.57%
same,metabolised at 1 µM,[9],96.9%
same,IC50,[10],15.9 µM
same,Activity,[11],52.48%
same,Activity,[12],42.18%
same,IC50,[13],7.5 µM
same,"remaining at 1 h, 1 µM",[14],3.08%
same,solubility,[15],> 267 µg/mL
same,Papp at 50 µM,[16],321 ×10⁻⁶ cm/s
same,fraction unbound at 1 µM,[17],0.044
same,fraction unbound at 10 µM,[18],0.103
same,Activity,[19],76.4%
same,"remaining at 1 h, 1 µM",[20],118%
same,Activity,[21],73.49%
same,Activity,[22],97.87%
same,Activity,[23],81.17%
same,Activity,[24],56.49%
same,Activity,[25],45.38%
same,"remaining at 3 h, 40 µM",[26],76.6%
same,Activity,[27],10.72%
same,Activity,[28],75.25%
same,"remaining at 1 h, 1 µM",[29],103%
same,fraction unbound at 1 µM,[30],0.15
same,Papp at 50 µM,[31],201 ×10⁻⁶ cm/s
same,Activity,[32],74.94%
same,Activity,[33],50.93%
same,fraction unbound at 1 µM,[34],0.15
same,Activity,[35],84.58%
same,Activity,[36],89.47%
same,Activity,[37],28.57%
same,Activity,[38],76.48%
same,Papp at 50 µM,[39],33 ×10⁻⁶ cm/s
same,"remaining at 3 h, 40 µM",[40],79.6%
same,"remaining at 1 h, 1 µM",[41],1.44%
same,IC50,[42],76.1 µM
same,MIC,[43],250 µg/mL
same,Activity,[44],92.68%
same,MIC,[45],250 µg/mL
